{
  "source": "ChEMBL document CHEMBL1141109",
  "about": "“Synthesis of an estrogen receptor beta-selective radioligand: 5-[18F]fluoro-(2R,3S)-2,3-bis(4-hydroxyphenyl)pentanenitrile and comparison of in vivo distribution with 16alpha-[18F]fluoro-17beta-estradiol” (J Med Chem, 2005)",
  "key": {"[1]": {"organism": "Mus musculus", "assay": "Serum estradiol level in estrus estrogen receptor beta mouse; (n=3)", "assay_type": "functional, organism-based", "in_short": "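Serum was collected and sent to an outside laboratory for radioimmunoassay using reagents intended for human serum. […] Results are in pg/mL as mean ± SD, with three samples per mouse.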"}, "[2]": {"organism": "Mus musculus", "assay": "Serum estradiol level in nonestrus mouse BALB/c cell line; (n=3)"}},
  "data": [
    {"smiles": "C[C@]12CC[C@@H]3c4ccc(O)cc4CC[C@H]3[C@@H]1CC[C@@H]2O", "values": [
      {"measurement": "Level", "setting": "[1]", "value": 43.8, "unit": "pg/mL"},
      {"measurement": "Level", "setting": "[2]", "value": 28.7, "unit": "pg/mL"}
    ]}
  ]
}
